Among the data in ChEMBL document CHEMBL1165988, “Dithiolopyrrolone antibiotic formation induced by adding valeric acid to the culture broth of Saccharothrix algeriensis” (2010) are MIC values, retold here.

Converted amounts (≈) assume the structure as drawn.

Holding throughout (assay type): functional
The subject of one test is Salmonella enterica. The experiment in a line: Antimicrobial activity against Salmonella enterica CIP 81.3 after 24 to 48 hrs by agar dilution method. The gist of the method:
(§1)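 MIC determined by conventional agar dilution on ISP2 medium; bacterial plates incubated at 37 °C and read for growth inhibition after 24-48 h; each test repeated four times.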
For orientation: In agar dilution the substance is mixed into plates at graded concentrations.

For another test, the system named is Klebsiella pneumoniae. The experiment in a line: Antimicrobial activity against Klebsiella pneumoniae CIP 82.91 after 24 to 48 hrs by agar dilution method. The gist of the method: as §1
Another test relates to Bacillus subtilis. The experiment in a line: Antimicrobial activity against Bacillus subtilis ATCC 6633 after 24 to 48 hrs by agar dilution method. The gist of the method: as §1
A further test has as its system Fusarium graminearum. The experiment in a line: Antimicrobial activity against Fusarium graminearum after 48 to 72 hrs by agar dilution method. The method, boiled down:
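Agar dilution MIC on ISP2 medium; fungal plates incubated 48-72 h at 28 °C; each test repeated four times.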

The subject of the next test is Penicillium expansum. The experiment in a line: Antimicrobial activity against Penicillium expansum after 48 to 72 hrs by agar dilution method. The method, boiled down: (§2)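 Filamentous fungi and yeasts tested by conventional agar dilution on ISP2 medium to give MIC; plates incubated at 28 °C and read after 48-72 h; each test repeated four times.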
The test system of another test is Fusarium culmorum. The experiment in a line: Antimicrobial activity against Fusarium culmorum after 48 to 72 hrs by agar dilution method. The method, boiled down: as §2
In another test the test system is Saccharomyces cerevisiae. The experiment in a line: Antimicrobial activity against Saccharomyces cerevisiae ATCC 4226 after 48 to 72 hrs by agar dilution method. The method, boiled down: as §2
A further test deals with Listeria monocytogenes. The experiment in a line: Antimicrobial activity against Listeria monocytogenes CIP 82110 after 24 to 48 hrs by agar dilution method. The gist of the method: as §1
The subject of another test is Micrococcus luteus. The experiment in a line: Antimicrobial activity against Micrococcus luteus ATCC 9314 after 24 to 48 hrs by agar dilution method. The method, boiled down: as §1
The next test relates to Escherichia coli. The experiment in a line: Antimicrobial activity against Escherichia coli ATCC 10536 after 24 to 48 hrs by agar dilution method. The method, boiled down: as §1
For another test, the system named is Fusarium equiseti. The experiment in a line: Antimicrobial activity against Fusarium equiseti after 48 to 72 hrs by agar dilution method. The gist of the method:
as §2

For another test, the system named is Fusarium oxysporum. The experiment in a line: Antimicrobial activity against Fusarium oxysporum f.sp. lini (Foln 3-5) after 48 to 72 hrs by agar dilution method. The gist of the method: as §2
The test system of the next test is Pseudomonas aeruginosa. The experiment in a line: Antimicrobial activity against Pseudomonas aeruginosa CIP A22 after 24 to 48 hrs by agar dilution method. The method, boiled down: as §1
In the next test the test system is Umbelopsis ramanniana. The experiment in a line: Antimicrobial activity against Mucor ramannianus NRRL 1829 after 48 to 72 hrs by agar dilution method. The gist of the method: as §2
For test [1], the system named is Agrobacterium tumefaciens. The experiment in a line: Antimicrobial activity against Agrobacterium tumefaciens no. 2410 LB after 24 to 48 hrs by agar dilution method. The gist of the method: as §1
Another test deals with Heyndrickxia coagulans. The experiment in a line: Antimicrobial activity against Bacillus coagulans CIP 6625 after 24 to 48 hrs by agar dilution method. The gist of the method:
as §1

Another test relates to Candida albicans. The experiment in a line: Antimicrobial activity against Candida albicans IPA 200 after 48 to 72 hrs by agar dilution method. The method, boiled down:
as §2

A further test relates to Fusarium verticillioides. The experiment in a line: Antimicrobial activity against Fusarium moniliforme after 48 to 72 hrs by agar dilution method. The method, boiled down:
as §2

The subject of a further test is Staphylococcus aureus. The experiment in a line: Antimicrobial activity against Staphylococcus aureus CIP 7625 after 24 to 48 hrs by agar dilution method. The method, boiled down:
as §1

In a further test the test system is Aspergillus carbonarius. The experiment in a line: Antimicrobial activity against Aspergillus carbonarius M333 after 48 to 72 hrs by agar dilution method. The method, boiled down: as §2

Usually MIC stands for the smallest concentration in the dilution series that meets the test's criterion for growth inhibition. A higher MIC goes with weaker potency. `CCC(=O)Nc1c2sscc-2n(C)c1=O` [AUREOTHRICIN]: the minimal inhibitory concentration (MIC) is over 100 µg/mL against Salmonella enterica; over 100 µg/mL in the test on Klebsiella pneumoniae; 20 µg/mL (≈ 82.5 µM) against Bacillus subtilis; 75 µg/mL (≈ 310 µM) against Fusarium graminearum; 20 µg/mL (≈ 82.5 µM) in the test with Penicillium expansum; 20 µg/mL (≈ 82.5 µM) in the test with Fusarium culmorum. For the same compound, the minimal inhibitory concentration (MIC) against Saccharomyces cerevisiae is 40 µg/mL (≈ 165 µM); in the test on Listeria monocytogenes it was over 100 µg/mL; with Micrococcus luteus, 20 µg/mL (≈ 82.5 µM); with Escherichia coli, 75 µg/mL (≈ 310 µM); in the test with Fusarium equiseti, 20 µg/mL (≈ 82.5 µM); against Fusarium oxysporum, 40 µg/mL (≈ 165 µM). The minimum inhibitory concentration (MIC) is over 100 µg/mL in the test with Pseudomonas aeruginosa; 20 µg/mL (≈ 82.5 µM) in the test with Umbelopsis ramanniana; over 100 µg/mL in test [1]; 20 µg/mL (≈ 82.5 µM) against Heyndrickxia coagulans; 75 µg/mL (≈ 310 µM) in the test on Candida albicans; 75 µg/mL (≈ 310 µM) against Fusarium verticillioides. Also, the results for the MIC with Staphylococcus aureus and against Aspergillus carbonarius were 100 µg/mL (≈ 413 µM) and 40 µg/mL (≈ 165 µM), respectively.

For the compound `Cn1c2cssc-2c(NC=O)c1=O` [FORMYLPYRROTHINE], the MIC against Salmonella enterica is over 100 µg/mL; against Klebsiella pneumoniae, over 100 µg/mL; against Bacillus subtilis, 2 µg/mL (≈ 9.33 µM); against Fusarium graminearum, 40 µg/mL (≈ 187 µM); in the test on Penicillium expansum it was 3 µg/mL (≈ 14 µM); against Fusarium culmorum, 10 µg/mL (≈ 46.7 µM). Moreover, the MIC is 75 µg/mL (≈ 350 µM) with Saccharomyces cerevisiae; 20 µg/mL (≈ 93.3 µM) with Listeria monocytogenes; 3 µg/mL (≈ 14 µM) against Micrococcus luteus; 40 µg/mL (≈ 187 µM) in the test with Escherichia coli; 10 µg/mL (≈ 46.7 µM) in the test with Fusarium equiseti; 30 µg/mL (≈ 140 µM) with Fusarium oxysporum. Besides, the MIC was over 100 µg/mL against Pseudomonas aeruginosa; 10 µg/mL (≈ 46.7 µM) in the test with Umbelopsis ramanniana; over 100 µg/mL in test [1]; 2 µg/mL (≈ 9.33 µM) in the test with Heyndrickxia coagulans; 75 µg/mL (≈ 350 µM) against Candida albicans; 75 µg/mL (≈ 350 µM) in the test on Fusarium verticillioides. Also, the MIC stood at 2 µg/mL (≈ 9.33 µM) against Staphylococcus aureus and 50 µg/mL (≈ 233 µM) in the test on Aspergillus carbonarius.

On to `CCCCC(=O)Nc1c2sscc-2n(C)c1=O` [VALERYLPYRROTHINE], for which the MIC against Salmonella enterica was over 100 µg/mL; against Klebsiella pneumoniae, over 100 µg/mL; with Bacillus subtilis, 20 µg/mL (≈ 74 µM); in the test with Fusarium graminearum it was 75 µg/mL (≈ 277 µM); against Penicillium expansum, 20 µg/mL (≈ 74 µM); with Fusarium culmorum, 20 µg/mL (≈ 74 µM). Further, the MIC in the test on Saccharomyces cerevisiae was 10 µg/mL (≈ 37 µM); against Listeria monocytogenes, over 100 µg/mL; against Micrococcus luteus, 40 µg/mL (≈ 148 µM); in the test on Escherichia coli it was over 100 µg/mL; against Fusarium equiseti, 20 µg/mL (≈ 74 µM); with Fusarium oxysporum, 50 µg/mL (≈ 185 µM). Besides, the MIC against Pseudomonas aeruginosa is over 100 µg/mL; with Umbelopsis ramanniana, 10 µg/mL (≈ 37 µM); in test [1], over 100 µg/mL; in the test on Heyndrickxia coagulans, 20 µg/mL (≈ 74 µM); in the test on Candida albicans it was 20 µg/mL (≈ 74 µM); with Fusarium verticillioides it was 75 µg/mL (≈ 277 µM). In addition, the MIC against Staphylococcus aureus is 75 µg/mL (≈ 277 µM); in the test on Aspergillus carbonarius it was 20 µg/mL (≈ 74 µM).
